# Experimental data of several laboratories.
# Compare with care: the assays were run in different laboratories. pIC50: −log10 of the molar value.
# Effect on: cell growth or viability
SMILES,cell line,assay,setting,quantity,value
CC[C@@]1(O)C(=O)OCc2c1cc1n(c2=O)Cc2cc3ccccc3nc2-1,CNSSF-539,SRB,48 h,GI50,0.01 µM
CC(=O)Nc1cccc(-n2c(=O)n(C3CC3)c(=O)c3c(Nc4ccc(I)cc4F)n(C)c(=O)c(C)c32)c1,SW1417,resazurin,"6.25 nM, 72 h",viability,71.8%
N#Cc1ccc2c(c1)C(=O)CCc1ccccc1C(=O)N2,L6,,,pIC50,3.80
Nc1nc(Cl)nc2c1ncn2[C@H]1C[C@H](O)[C@@H](CO)O1,GISTT1,resazurin,72 h,pIC50,< 6.00
CN1C(=O)c2ccccc2CCC(=O)c2ccccc21,L6,,,pIC50,< 3.42
CC(=O)O[C@H]1C(=O)[C@@]2(C)[C@H]([C@H](OC(=O)c3ccccc3)[C@]3(O)C[C@H](OC(=O)[C@H](O)[C@@H](NC(=O)c4ccccc4)c4ccccc4)C(C)=C1C3(C)C)[C@]1(OC(C)=O)CO[C@@H]1C[C@@H]2O,GISTT1,resazurin,72 h,pIC50,6.68
O=C1Nc2ccccc2CCCc2ccccc21,L6,,,pIC50,3.72
Cc1cc2c(cc1N1C(=O)c3cccc4c(CCCO)ccc(c34)C1=O)n(C)c(=O)n2C (racemic),MDA-MB-453,resazurin,,GI50,> 10 µM
COc1cc2c(cc1OS(N)(=O)=O)CCN(Cc1cc(Cl)c(OC)c(OC)c1)C2,CNSSF-539,SRB,,GI50,0.019 µM
O=C1Nc2cc(F)cc(F)c2C(=O)CCc2ccccc21,L6,,,pIC50,4.07
COc1cc2c(cc1O)CCN(Cc1cc(Cl)c(OC)c(OC)c1)C2,CNSSF-539,SRB,,GI50,0.365 µM
CC[C@@]1(O)C(=O)OCc2c1cc1n(c2=O)Cc2cc3c(CN(C)C)c(O)ccc3nc2-1,GISTT1,resazurin,72 h,pIC50,7.10
O=c1ncccn1[C@@H]1O[C@H](CO)[C@@H](O)[C@H]1O,MEC1,,48 h,IC20,75 µM
